Screening results deposited in PubChem by several laboratories.
Hits are enriched below; roughly 1.7% of the tested compounds scored in any of these assays.
Scp1 inh: Scp-1 (human) phosphatase inhibition. Q9GZU7. Recombinant Scp1, phosphopeptide, malachite green phosphate absorbance. inhibition, % at 20 µM. 340,000 tested, 0.88% active. AID 493091;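 active = inhibition above about 50% at 20 µM, limit read from the data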
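Test system: SCP-1 phosphatase catalytic domain, residues 76-261 | Compound dosing: One concentration, 20 µM, with 1.0% DMSO | Schedule: 45 min room-temperature reaction, 5 min colour, 30 min stabiliser | Detection: Absorbance at 630 nm | Read-out basis: % inhibition of SCP-1 phosphate liberation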
DNMT1 block: inhibitors of human DNMT1 | P26358 | DNMT1 molecular beacon, Hinp1I cleavage, fluorescence | inhibition (reported as % activation of signal), % at 10 µM | 360,000 tested, 0.83% active | AID 588458; in the data active = inhibition above about 50%
SUMO1 PPI mod: modulators of human SUMO1-mediated protein-protein interactions. inhibition, % at 20 µM. P63165. SUMO1 binding to a labelled peptide, TR-FRET, 1 h. 360,000 tested, 0.33% active; in the data active = inhibition above about 37%
LMPTP block: blocks human LMPTP phosphatase; recombinant LMPTP-A, OMFP fluorogenic substrate, fluorescence intensity; 360,000 tested, 0.22% active; P24666; inhibition, % at 20 µM;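 active = compounds that cut the enzyme signal by at least half of the control window in the single-dose screen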
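Buffer or medium: Bis-Tris pH 6.0, DTT, detergent; Assay system: LMPTP-A enzyme; Quantity: 0.625 nM enzyme; Detection: endpoint fluorescence intensity; Times: 50 min dark incubation at room temperature; Controls: substrate-only low control, DMSO enzyme-plus-substrate high control; Doses: single 20 µM dose; Read-out: percent inhibition versus substrate-only and uninhibited controls; Reagent: 400 µM OMFP.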
Casp6 inh: blocks human caspase-6 cleavage activity; P55212; purified caspase-6, Z-VEID-R110 cleavage fluorescence; inhibition, % at 12.5 µM; 350,000 tested, 0.53% active; AID 686996;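 active = mean inhibition across replicates at least about 35%, with every replicate also reaching that limit, limit read from the data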
STEP block: STEP (human) phosphatase inhibition | recombinant STEP, OMFP fluorogenic substrate, fluorescence | inhibition, % at 20 µM | 360,000 tested, 0.25% active;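 active = inhibition at 20 µM, scaled per plate between control wells, above about 37%, limit read from the data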
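System: STEP phosphatase, cell-free reaction; Buffer or medium: Bis-Tris pH 6.0 buffer with DTT, detergent; Incubation: 20 min at room temperature, dark; Measured by: fluorescence, 480/540 nm.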
Scp1 confirm: confirmation of human Scp-1 phosphatase inhibitors | shares compounds with Scp1 inh | recombinant SCP-1 catalytic domain, phosphate release, malachite green absorbance | inhibition, % at 20 µM | 2,500 tested, 61% active
MG interference: counter-screen for Scp-1 inhibitors: colorimetric interference | shares compounds with Scp1 inh | 2,500 tested, under 10 active | Colorimetric interference counterscreen, malachite green absorbance 630 nm | apparent inhibition (interference), % at 20 µM;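 also: compounds added after enzyme reaction finished so only phosphate colour detection is probed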
Scp1 DSF: binds human Scp-1, shifting its melting temperature; shares compounds with Scp1 inh; Recombinant SCP1, Sypro Orange thermal shift Tm; thermal shift relative to vanadate control, % at 40 µM; 1,500 tested, 25% active;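 active = substances whose mean melting-temperature shift, as a percentage of the reference inhibitor's shift, reaches about 5.3%, limit read from the data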
DNMT1 confirm: DNMT1 inhibition confirmation, single concentration | shares compounds with DNMT1 block | DNMT1 molecular beacon HinP1I cleavage, fluorescence | inhibition, % at 10 µM | 2,300 tested, 8% active | AID 602385;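 active = average inhibition of at least 30% in the single-concentration confirmation test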
Beacon interf: shows spectral interference in the DNMT1 beacon assay; shares compounds with DNMT1 block; DNMT1 molecular beacon spectral interference counterscreen, fluorescence 485/520; activation (fluorescence interference), % at 10 µM; 2,300 tested, 1% active; AID 602387;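 active = activation of at least 30% at 10 µM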;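 also: DNMT1 catalytic domain with a HinP1I cleavage step and a FAM/dabcyl DNA beacon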
STEP inh conf: confirmation of human STEP phosphatase inhibitors; 520 tested, 32% active; shares compounds with STEP block; inhibition, % at 20 µM; recombinant STEP, OMFP fluorogenic substrate, fluorescence; AID 623866; call rule not given here
Of the large screens only hits and unclear results are named; the others gave an inactive call (follow-up assays come after a bar, where shown).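 The calls were made as follows, unless noted: active = inhibition of at least 30% at 20 µM; inactive = the rest.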

CCC1=C(OC(=O)N(CC)CC)N2C(=O)OC(=NCc3ccccc3)[C@]2(C)[C@H]2C1=CC[C@H]1C(=O)N(CC)C(=O)[C@H]12	none
COc1cc(O)c(C(C)=O)c(CC(=O)O)c1	Scp1 inh 64, DNMT1 block 50 | Scp1 confirm 49 | MG interference inactive | Scp1 DSF 9.4 | DNMT1 confirm inactive | Beacon interf inactive
COc1ccc(S(=O)(=O)N2Cc3ccccc3CC2C(=O)O)cc1 (stereo not given)	Scp1 inh 75, DNMT1 block 60 | Scp1 confirm 64 | MG interference inactive | Scp1 DSF inactive | DNMT1 confirm inactive | Beacon interf inactive
CCn1c(SCC(=O)OC)nc2sc3c(c2c1=O)CCC3	Scp1 inh 57, DNMT1 block 70 (no result: Casp6 inh) | Scp1 confirm 64 | MG interference inactive | Scp1 DSF inactive | DNMT1 confirm inactive | Beacon interf inactive
O=C(CCCN1C(=O)/C(=C\c2cccs2)SC1=S)Nc1cccc(C(=O)O)c1	none
NS(=O)(=O)c1ccc(NC(=O)C2Cc3ccccc3CN2C(=O)c2ccco2)cc1 (stereo not given)	Scp1 inh 61, DNMT1 block 59, Casp6 inh 45 | Scp1 confirm 66 | MG interference inactive | Scp1 DSF 7.9 | DNMT1 confirm inactive | Beacon interf inactive
CC(=O)Oc1ccc(/C=N\NC(=O)c2cc3c(ccc4ccccc43)o2)cc1	Scp1 inh 92, STEP block 90 | Scp1 confirm 69 | MG interference inactive | Scp1 DSF inactive | STEP inh conf inactive
O=C(C1CC(=O)N(c2ccc(F)cc2)C1)N1CCCCC1 (stereo not given)	none
C[C@H](CO)N1C[C@H](C)[C@@H](CN(C)C(=O)Nc2ccc(C(F)(F)F)cc2)Oc2ccc(NC(=O)c3ccncc3)cc2C1=O	Scp1 inh 77, DNMT1 block 92, LMPTP block 64, STEP block 52 | Scp1 confirm inactive | MG interference inactive | DNMT1 confirm inactive | Beacon interf inactive | STEP inh conf inactive
COc1ccc(Cl)cc1NC(=O)C(C)NC(c1ccccc1)c1ccccc1 (stereo not given)	none (no result: Casp6 inh)
C=CCn1c(O)c(N=NC(=O)CNC(=O)/C=C/c2ccco2)c2ccccc21	Scp1 inh 90, DNMT1 block 93 (no result: Casp6 inh) | Scp1 confirm 48 | MG interference inactive | Scp1 DSF inactive | DNMT1 confirm inactive | Beacon interf inactive
COc1ccc(CN2CCC(=O)NC2=O)cc1	none (no result: Casp6 inh)
Cn1c(=O)c2nc3ccccc3nc2n(C)c1=O	none
O=C(NNC(=O)c1cc2cc3ccccc3nc2s1)c1ccc(F)cc1	Scp1 inh 105, STEP block 97 (no result: Casp6 inh) | Scp1 confirm 68 | MG interference inactive | Scp1 DSF inactive | STEP inh conf inactive
CSc1ccc(/C=C2\C(=N)N3N=C(CC(=O)N4CCOCC4)SC3=NC2=O)cc1	none
CCN(C[C@@H]1N[C@@H](CO)[C@@H]1c1ccc(C2=CCCC2)cc1)C(=O)c1cccnc1	none (no result: Scp1 inh, DNMT1 block, SUMO1 PPI mod, LMPTP block, STEP block)
Clc1ccc2c(SCC3CO3)c3ccccc3nc2c1 (stereo not given)	Scp1 inh 101, STEP block 62 | Scp1 confirm inactive | MG interference inactive | STEP inh conf inactive
COC(=O)c1ccc(CSc2nc3scc(-c4cccs4)c3c(=O)[nH]2)o1	DNMT1 block 80 (no result: Casp6 inh) | DNMT1 confirm inactive | Beacon interf inactive
NC(=O)c1cc2ccccc2o/c1=N\NC(=O)c1ccccc1O	Scp1 inh 103, LMPTP block 75, STEP block 99 | Scp1 confirm 79 | MG interference inactive | Scp1 DSF inactive | STEP inh conf 90
CCc1nc(Nc2ccccc2)c2nnn(Cc3ccccc3)c2n1	none
Cc1csc2c(=O)sc(NC(=O)c3cccs3)nc12	Scp1 inh 97, LMPTP block 69, STEP block 95 | Scp1 confirm 63 | MG interference inactive | Scp1 DSF inactive | STEP inh conf inactive
CCCSc1nc2sc3c(c2c(=O)[nH]1)CCN(Cc1ccccc1)C3	none (no result: Casp6 inh)
COc1ccc(C(=O)Nc2cc3c(oc2=O)CCCC3=O)cc1	Scp1 inh 57, DNMT1 block 68, Casp6 inh 44 | Scp1 confirm 44 | MG interference inactive | Scp1 DSF inactive | DNMT1 confirm inactive | Beacon interf inactive
CCn1c(SCC(=O)O)nc2sc3c(c2c1=O)CCC3	Scp1 inh 73, DNMT1 block 71 (no result: Casp6 inh) | Scp1 confirm 50 | MG interference inactive | Scp1 DSF inactive | DNMT1 confirm inactive | Beacon interf inactive
CCOc1cccc(/C=N/NC(=O)CC2C(=O)NN=C2C)c1O (stereo not given)	none | Scp1 confirm inactive | MG interference inactive
CCCCC(=O)Nc1ccc(C(=O)NNC(=O)c2ccc(C)c(Br)c2)cc1	Scp1 inh 102, DNMT1 block 81, LMPTP block 78, STEP block 74 (no result: Casp6 inh) | Scp1 confirm 71 | MG interference inactive | Scp1 DSF inactive | DNMT1 confirm inactive | Beacon interf inactive | STEP inh conf 40
COC(=O)[C@]12CCCCC=C1N(CCC1=CCCCC1)C(=O)[C@H](CC(=O)N1CCCC1)C2	none (no result: Scp1 inh, DNMT1 block, STEP block)
Cc1c(CC(=O)O)c(=O)oc2c(C)c(OCc3ccc(F)cc3Cl)ccc12	Scp1 inh 64, SUMO1 PPI mod 84, LMPTP block 85, STEP block 98 | Scp1 confirm 68 | MG interference inactive | Scp1 DSF inactive | STEP inh conf 62
C#CCOCCOCCOCCNc1nc(N2CCN(C(=O)[C@H]([C@@H](C)CC)n3cc(CCCCN)nn3)CC2)nc(N2CCN(C(=O)[C@H](CCCCN)n3cc(CC(C)O)nn3)CC2)n1 (stereo not given in full)	none
